Assay outcomes as filed in PubChem.
Mdm2 MdmX PPI: inhibitors of human Mdm2-MdmX association, primary screen, cell-based, luminescence, split luciferase, SaOS-2, uHTS; SaOS-2 split-luciferase Mdm2/MdmX complementation; inhibition, % at 8 µM; 330,000 tested, 3% active;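 active = inhibition of at least 50% at 8 µM in the primary screen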
Target sequence (O15151 whole entry, looked up): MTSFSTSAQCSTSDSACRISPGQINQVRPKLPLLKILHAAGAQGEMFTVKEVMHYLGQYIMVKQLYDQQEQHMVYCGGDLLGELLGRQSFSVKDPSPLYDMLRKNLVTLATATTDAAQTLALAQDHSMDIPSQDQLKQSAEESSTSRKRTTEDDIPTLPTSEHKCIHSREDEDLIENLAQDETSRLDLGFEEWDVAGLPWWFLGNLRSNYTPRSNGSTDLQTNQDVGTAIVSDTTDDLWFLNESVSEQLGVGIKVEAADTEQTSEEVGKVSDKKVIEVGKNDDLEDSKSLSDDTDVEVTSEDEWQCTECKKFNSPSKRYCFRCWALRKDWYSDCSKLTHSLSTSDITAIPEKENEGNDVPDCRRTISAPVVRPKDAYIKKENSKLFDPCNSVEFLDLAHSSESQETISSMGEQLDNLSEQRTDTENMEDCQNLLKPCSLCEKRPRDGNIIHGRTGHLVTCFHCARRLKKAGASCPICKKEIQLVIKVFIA
Target sequence (Q00987 whole entry, looked up): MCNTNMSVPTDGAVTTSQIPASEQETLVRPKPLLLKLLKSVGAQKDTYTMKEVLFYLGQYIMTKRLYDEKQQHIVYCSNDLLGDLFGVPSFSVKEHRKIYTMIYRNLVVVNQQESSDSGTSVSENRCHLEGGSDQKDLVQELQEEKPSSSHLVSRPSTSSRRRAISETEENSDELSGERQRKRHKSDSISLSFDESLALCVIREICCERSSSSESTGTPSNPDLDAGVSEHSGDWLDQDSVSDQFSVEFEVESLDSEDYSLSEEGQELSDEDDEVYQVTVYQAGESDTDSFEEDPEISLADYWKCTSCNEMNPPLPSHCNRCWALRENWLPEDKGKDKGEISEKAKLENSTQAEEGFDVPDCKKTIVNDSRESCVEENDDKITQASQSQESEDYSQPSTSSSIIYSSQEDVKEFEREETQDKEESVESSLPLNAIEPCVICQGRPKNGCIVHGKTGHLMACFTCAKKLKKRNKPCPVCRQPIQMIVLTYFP
L major viab: Leishmania major promastigote growth inhibition, primary screen. Leishmania major promastigotes, resazurin fluorescence viability. inhibition, % at 10 µM. 200,000 tested, 9% active; in the data active = inhibition above about 50%;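 also: promastigotes grown with compound for 44 hours at 28 °C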
CSC inhib: cancer stem cell viability inhibitors, primary screen, luminescence; 300,000 tested, 1.1% active; inhibition, % at 7.5 µM; cancer stem cell-like cells viability; in the data active = inhibition above about 75%; inconclusive = no clear call, values can overlap the other calls; tested in HMLE shEcad cells
SKKanGAS inh: S. pyogenes SKKanGAS growth inhibitors in kanamycin, primary screen, streptokinase expression inhibitor project, SKKanGAS strain, BacTiter-Glo luminescence. 6 h. inhibition, % at 7.5 µM. 300,000 tested, 1.3% active;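 active = mean replicate score, as percent of positive control median, at least 50; inconclusive = mean below 50 but one replicate at or above 50; inactive = mean and every replicate below 50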;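 also: strain carries kanamycin resistance gene driven by streptokinase promoter and grows in 40 µg/ml kanamycin; loss of luminescence reflects streptokinase promoter inhibition or plain growth inhibition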
Beta cell apopt: inhibitors of cytokine-induced beta cell apoptosis, primary screen, luminescence; INS-1E cytokine-induced death, ATP luminescence, 48 h; percent of positive-control rescue, neutral wells zero; protection from apoptosis, % (no concentration beside the values); 300,000 tested, 0.8% active; AID 435005, 2010;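 active = Every replicate reaches about 75%, or at least half do and their mean reaches it too, limit read from the data; inconclusive = At least half of replicates reach the limit but their mean does not; inactive = Under half of replicates reach the limit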;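 also: higher means more ATP so stronger rescue from cytokine killing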
T cruzi repl: inhibitors of intracellular T. cruzi growth, primary screen, luminescence, NIH3T3 host cells; T. cruzi beta-gal in NIH3T3, 90 h; inhibition, % (no concentration beside the values); 300,000 tested, 1.4% active; AID 1885, 2009;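 active = mean inhibition across valid replicates above about 55%, limit read from the data; inconclusive = mean below that limit but half or more replicates reach it; inactive = mean below it, under half of replicates reach it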;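 also: signal also drops with host cell toxicity which is not excluded here; higher percent means less beta-gal luminescence so fewer parasites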
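Read-out: Parasite load inhibition, % | Test system: Mouse NIH/3T3 fibroblasts infected with β-gal-expressing T. cruzi Tulahuen C4 | Amount: 5,000 cells/well | Medium: DMEM, 2% fetal bovine serum | Signal: GalScreen β-gal luminescence, detergent lysis, 60 min | Timing: 3 h attach, ≥90 h co-culture | Also added: Tulahuen C4 trypomastigotes, 5000/well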
Mdm2-MdmX conf: Mdm2-MdmX complex disruptors, retested hits, confirmation, luminescence, single concentration | shares compounds with Mdm2 MdmX PPI | Mdm2-MdmX binding, luminescent assay | inhibition, % at 8 µM | 10,000 tested, 55% active | AID 489028, 2010; in the data active = inhibition above about 40%
FLuc counter: full-length luciferase signal inhibition, confirmation, counter-screen for Mdm2/MdmX interaction inhibitor project, cell-based, single concentration, SaOS-2; 6,200 tested, 77% active; SaOS-2 full-length luciferase counterscreen, luminescence; inhibition, % at 8 µM; shares compounds with Mdm2 MdmX PPI;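 active = mean inhibition at 8 µM reaching about 37%, which flags the compound as non-specific, limit read from the data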;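 also: p53-null SaOS-2 cells with luciferase driven by a doxycycline-inducible promoter; compound on cells about two nights before reading with doxycycline added after day one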
A number is an active result; - = inactive; ? = inconclusive; . = not tested or not shown. The list is not random: actives were taken first. Their share in the collection is about 9.4%.

SMILES	Mdm2 MdmX PPI	L major viab	CSC inhib	SKKanGAS inh	Beta cell apopt	T cruzi repl	Mdm2-MdmX conf	others
O=C(N/N=C/c1ccccc1)c1ccc(OCc2ccccc2)cc1	-	-	.	-	-	-	.
CC1(c2ccccc2)CC(C)(C)N2C(=O)C3(C(C#N)=C(N)Oc4cc(O)ccc43)c3cccc1c32 (centres undefined)	-	-	-	-	-	-	.
C=CC(=O)Nc1cccc(Oc2cc(Cl)nc3[nH]ccc23)c1	80.4	.	.	.	-	.	71.7	FLuc counter=42.4
CCCCCCc1cc2cc(C(=O)Nc3ccc(OC)cc3)c(=O)oc2cc1O	100	-	-	-	-	-	-
C=CCC[C@H](Cc1ccc(F)cc1)C(=O)OC[C@@H](Cc1c[nH]c2ccccc12)NC(=O)[C@H](CC=C)CC(=O)NCCO	-	.	-	.	-	.	.
Cc1ccc(C(=O)NCCNc2nc3cc(C)c(C)cc3cc2C)cc1	65	-	-	-	-	-	-
CCC(C)Sc1cc(-c2nc3ccc(Cl)cn3c2NC2CCCCC2)ccc1OC (centres undefined)	-	.	.	.	.	.	.
O=C(NNC(=O)C12CC3CC(CC(C3)C1)C2)c1ccccc1O	53	.	-	.	-	.	-
Cc1ccc(-c2nnc(-c3ccc(NC(=O)Cc4cccs4)cc3)o2)cc1	78	-	-	-	-	-	-
COc1ccc(NC(=O)c2cc(-c3ccccc3)nc3c2c(C)nn3-c2ccccc2)c(OC)c1	54	84	-	-	-	-	-
Cc1ccccc1OCCn1cc(/C=C(\C#N)C(=O)NCc2ccco2)c2ccccc21	-	-	-	-	-	-	.
O=C(NNC(=O)C1CCC(C(=O)NNC(=O)c2cccs2)CC1)c1cccs1 (centres undefined)	-	-	-	-	-	-	.
O=C(CCC(=O)Nc1ccc(F)cc1)N/N=C/c1cccnc1	-	.	-	-	.	-	.
COc1ccccc1NC(=O)Cn1c(=O)n(-c2ccccc2)c(=O)c2oc3ccccc3c21	-	-	-	-	-	-	.
O=C(c1ccc(Br)cc1)c1cc([N+](=O)[O-])ccc1N1CCCCC1	58	-	-	-	-	-	52	FLuc counter=95
Nc1nonc1-c1nc2ccccc2n1CC(=O)Nc1ccccc1	78	.	-	-	-	-	69	FLuc counter=-
COc1ccc(/C=C/C(=O)O)cc1S(=O)(=O)N1CCC(C)CC1	-	.	.	-	-	-	.
Cc1ccc(N(CC(=O)NCCc2ccc(F)cc2)S(=O)(=O)c2ccc(Cl)c([N+](=O)[O-])c2)c(C)c1	100	54	80	-	-	-	-
CCCCC(=O)NC(=S)Nc1cccc(Cl)c1N1CCCCC1	-	-	.	-	-	-	.
Cc1cccc(NC(=S)/N=C(\N)Nc2nc(C)c3ccc(C)cc3n2)c1	59	-	-	?	-	60	-	FLuc counter=54
CC(=O)c1cccc(NC(=O)CCNC(=O)c2ccccc2Cl)c1	-	.	-	-	-	-	.
COc1cc2cc(CN(C(=O)NC3CCCCC3)C3CCCC3)c(=O)[nH]c2cc1OC	-	-	-	-	-	-	.
COc1cccc(/C=C/C(=C2/C(=O)N(c3ccccc3)N=C2C)c2ccc(Br)cc2)c1OC	59	100	76	?	.	-	-
N/C(Cc1ccc([N+](=O)[O-])cc1)=N\OC(=O)c1ccccc1Br	60	94	-	-	-	-	-
Cc1ccc(C(=O)/C=C/N(C)C)o1	-	-	-	-	.	-	.
SMILES	Mdm2 MdmX PPI	L major viab	CSC inhib	SKKanGAS inh	Beta cell apopt	T cruzi repl	Mdm2-MdmX conf	others
CCC1(c2ccccc2)ON(c2c(Br)cccc2Br)C1=O (centres undefined)	93	.	-	.	-	.	91	FLuc counter=47
Cc1cccc(NC(=O)c2nc[nH]c2C(=O)NCCN(CCNC(=O)c2[nH]cnc2C(=O)Nc2cccc(C)c2)CCNC(=O)c2[nH]cnc2C(=O)Nc2cccc(C)c2)c1	85.9	.	-	.	-	.	50.5	FLuc counter=38.8
COCCn1nnnc1C(c1cccc(C#N)c1)N1CCCCCC1 (centres undefined)	-	-	-	-	-	-	.
CC1CCCCC1NC(=O)c1cn(C)c2ccc(S(=O)(=O)N3CCCC3)cc2c1=O (centres undefined)	-	-	-	-	-	-	.
N/C(=N\OC(=O)c1ccc(Cl)c([N+](=O)[O-])c1)c1ccccn1	67	-	-	-	-	-	46	FLuc counter=91
Cc1cc(C)cc(OCC(=O)Nc2nc(-c3cccnc3)cs2)c1	78.0	.	-	-	-	-	-
CCCc1nn2c(=O)cc(COc3ccc(NC(=O)c4ccco4)cc3)nc2s1	74	.	-	-	-	-	-
CCc1cc2c(=O)c(-c3cnn(-c4ccccc4)c3)c(C)oc2cc1OCC(=O)Nc1ccc(F)c(F)c1	61.7	52.5	-	-	-	-	73.8	FLuc counter=87.0
O=C(c1[nH]ncc1-c1cccc(Br)c1)C1CO1 (centres undefined)	51	.	-	-	-	-	44	FLuc counter=51
CCOC(=O)c1sc(=NC(=O)c2ccc(S(=O)(=O)N(C)c3ccccc3)cc2)n(C)c1C	63	-	-	-	-	-	-
CCC(=O)c1c(NC(C)C)cc(C)oc1=O	-	-	-	-	-	-	.
Cc1nnc(N2CCCC(C(=O)Nc3cc(F)ccc3F)C2)c2nn(-c3ccccc3)c(C)c12 (centres undefined)	96.0	.	-	-	-	-	49.9	FLuc counter=73.1
CCOc1cccc(-c2nnc3sc(-c4cc(OC)c(OC)c(OC)c4)nn23)c1	61	-	-	-	-	-	-
Cc1ccc(C2=Nc3ccccc3N(C(=O)c3ccccc3)C(C)C2)cc1 (centres undefined)	-	-	-	-	-	-	.
CCCOc1ccc(-c2nc(N3CCN(C)CC3)c3ccccc3n2)cc1	-	.	-	-	-	-	.
O=C(NCc1ccccc1)c1ccccc1C(=O)c1ncc[nH]1	-	-	-	-	-	-	.
NC(N)=N/N=C/c1ccc(Br)cc1	54	100	-	-	-	67	58	FLuc counter=57
COc1ccc(-c2nn(-c3ccccc3)cc2C(=O)O)cc1	-	-	-	-	-	-	.
CN(c1ccccc1)S(=O)(=O)c1ccc(NC(=O)c2ccccc2)cc1	-	-	-	-	-	-	.
Cc1ccc(Nc2nnc(-c3ccc(N4CCOCC4)c([N+](=O)[O-])c3)c3ccccc23)cc1	-	-	-	-	-	-	.
Cc1ccc(S(=O)(=O)N(CC(=O)Nc2ccccc2-c2ccccc2)c2ccc(C)cc2C)cc1	-	-	-	-	-	-	.
